Source: ChEMBL document CHEMBL1124384, “Deaminoteicoplanin and its derivatives. Synthesis, antibacterial activity, and binding strength to Ac-D-Ala-D-Ala” (J Med Chem, 1989)
Values after ≈ are worked out from the molar mass of the structure shown.

Key:
Enterococcus faecalis = test: Minimal inhibitory concentration of compound against Streptococcus faecalis AACC7080; type: functional
Summary of the method: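 For S. faecalis, 2-fold dilution MIC in a microtiter system using Iso-sensitest broth and a final inoculum of about 10⁴ cfu/mL. Incubation was 18–24 h at 37 °C. The endpoint was the lowest concentration without visible growth.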

Staphylococcus aureus [1] = test: Minimal inhibitory concentration of compound against Staphylococcus aureus Tour determined in iso-sensitest broth supplemented with 30% bovine serum and an inoculum of 10e4 cfu/mL
[2] = Association constant for compound at 31 degree C was determined; type: ADME
Summary of the method: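 UV difference spectroscopy at 31 °C. Antibiotic at 25 μM in 10% methanol/0.02 M sodium citrate buffer, pH 5, sat in sample and reference cells (4-cm path). Ac-D-Ala-D-Ala was added from a 4 mM stock to the sample cell, with buffer added to the reference. The absorbance change was read at 282–285 nm. K_A came from Scatchard plots, with antibiotic concentration set by UV at 279 nm.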

Streptococcus pyogenes = test: Minimal inhibitory concentration of compound against Streptococcus pyogenes C203; type: functional
Summary of the method: (§1)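 Streptococci were tested by 2-fold broth microdilution in Todd-Hewitt broth, with a final inoculum of about 10⁴ cfu/mL. After 18–24 h at 37 °C, MIC was read as the lowest concentration with no visible growth.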

Staphylococcus aureus [3] = test: Minimal inhibitory concentration of compound against Staphylococcus aureus Tour; type: functional
Summary of the method: (§2)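 Broth MIC by 2-fold serial dilution in microtiter format, in Iso-sensitest broth, with a final inoculum of about 10⁴ cfu/mL. Plates were incubated 18–24 h at 37 °C. MIC was taken as the lowest concentration with no visible growth.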

Staphylococcus aureus [4] = test: Minimal inhibitory concentration of compound against Staphylococcus aureus Tour in an inoculum of 10e6 cfu/mL; type: functional
Summary of the method: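 Twofold microtiter broth dilution in Iso-sensitest broth, with the inoculum raised to 10⁶ cfu/mL. After 18–24 h at 37 °C, MIC was read as the lowest concentration giving no visible growth.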

[5] = test system: Staphylococcus epidermidis; test: Minimal inhibitory concentration of compound against […] ATCC 12228; type: functional
Streptococcus pneumoniae = test: Minimal inhibitory concentration of compound against Streptococcus pneumoniae UC41; type: functional; summary of the method: as §1
Staphylococcus aureus [6] = test: Minimal inhibitory concentration of compound against Staphylococcus aureus; type: functional; summary of the method: as §2

| Structure (SMILES) | MIC (Enterococcus faecalis) [µg/mL] | MIC (Staphylococcus aureus [1]) [µg/mL] | KA [2] [M⁻¹] | MIC (Streptococcus pyogenes) [µg/mL] | MIC (Staphylococcus aureus [3]) [µg/mL] | MIC (Staphylococcus aureus [4]) [µg/mL] | MIC [5] [µg/mL] | MIC (Streptococcus pneumoniae) [µg/mL] | MIC (Staphylococcus aureus [6]) [µg/mL] |
| --- | --- | --- | --- | --- | --- | --- | --- | --- | --- |
| CCCCCCCCCC(=O)N[C@@H]1[C@H](Oc2c3cc4cc2Oc2ccc(cc2Cl)[C@@H](O[C@@H]2O[C@@H](CO)[C@@H](O)[C@H](O)[C@@H]2NC(C)=O)[C@@H]2NC(=O)[C@H](NC(=O)[C@@H]4NC(=O)[C@H]4NC(=O)[C@@H](Cc5ccc(c(Cl)c5)O3)NC(=O)[C@H](N)c3ccc(O)c(c3)Oc3cc(O)cc4c3)c3ccc(O)c(c3)-c3c(O[C@H]4O[C@H](CO)[C@@H](O)[C@@H](O)[C@@H]4O)cc(O)cc3[C@@H](C(=O)O)NC2=O)O[C@@H](CO)[C@@H](O)[C@@H]1O | 0.12 (≈ 0.0638 µM) | 0.5 (≈ 0.266 µM) | 1100000 | 0.06 (≈ 0.0319 µM) | 0.12 (≈ 0.0638 µM) | 0.5 (≈ 0.266 µM) | 0.25 (≈ 0.133 µM) | 0.06 (≈ 0.0319 µM) |  |
| CC(=O)N[C@@H]1[C@H](O[C@@H]2c3ccc(c(Cl)c3)Oc3cc4cc(c3O)Oc3ccc(cc3Cl)C[C@H]3NC(=O)[C@H](N)c5ccc(O)c(c5)Oc5cc(O)cc(c5)[C@H](NC3=O)C(=O)N[C@H]4C(=O)N[C@H]3C(=O)N[C@@H]2C(=O)N[C@H](C(=O)O)c2cc(O)cc(O)c2-c2cc3ccc2O)O[C@@H](CO)[C@@H](O)[C@@H]1O | 1 (≈ 0.713 µM) | 0.5 (≈ 0.357 µM) |  | 0.5 (≈ 0.357 µM) | 0.5 (≈ 0.357 µM) | 0.25 (≈ 0.178 µM) | 0.12 (≈ 0.0856 µM) | 1 (≈ 0.713 µM) |  |
| CC(=O)N[C@@H]1[C@H](O[C@@H]2c3ccc(c(Cl)c3)Oc3cc4cc(c3O)Oc3ccc(cc3Cl)C[C@H]3NC(=O)[C@H](N)c5ccc(O)c(c5)Oc5cc(O)cc(c5)[C@H](NC3=O)C(=O)N[C@H]4C(=O)N[C@H]3C(=O)N[C@@H]2C(=O)N[C@H](C(=O)O)c2cc(O)cc(O[C@H]4O[C@H](CO)[C@@H](O)[C@@H](O)[C@@H]4O)c2-c2cc3ccc2O)O[C@@H](CO)[C@@H](O)[C@@H]1O | 2 (≈ 1.28 µM) | 0.5 (≈ 0.32 µM) |  | 0.5 (≈ 0.32 µM) | 0.25 (≈ 0.16 µM) | 0.5 (≈ 0.32 µM) | 0.25 (≈ 0.16 µM) | 0.5 (≈ 0.32 µM) |  |
| N[C@H]1C(=O)N[C@@H]2Cc3ccc(c(Cl)c3)Oc3cc4cc(c3O)Oc3ccc(cc3Cl)[C@@H](O)[C@@H]3NC(=O)[C@H](NC(=O)[C@@H]4NC(=O)[C@@H](NC2=O)c2cc(O)cc(c2)Oc2cc1ccc2O)c1ccc(O)c(c1)-c1c(O)cc(O)cc1[C@@H](C(=O)NC1CN2CCC1CC2)NC3=O (some centres undefined) | 0.12 (≈ 0.0918 µM) | 0.5 (≈ 0.383 µM) |  | 0.06 (≈ 0.0459 µM) | 0.12 (≈ 0.0918 µM) | 0.12 (≈ 0.0918 µM) | 0.06 (≈ 0.0459 µM) | 0.06 (≈ 0.0459 µM) |  |
| CCCCCCCCCC(=O)N[C@@H]1[C@H](Oc2c3cc4cc2Oc2ccc(cc2Cl)[C@@H](O[C@@H]2O[C@@H](CO)[C@@H](O)[C@H](O)[C@@H]2NC(C)=O)[C@@H]2NC(=O)[C@H](NC(=O)[C@@H]4NC(=O)[C@H]4NC(=O)[C@@H](Cc5ccc(c(Cl)c5)O3)NC(=O)Cc3ccc(O)c(c3)Oc3cc(O)cc4c3)c3ccc(O)c(c3)-c3c(O[C@H]4O[C@H](CO)[C@@H](O)[C@@H](O)[C@@H]4O)cc(O)cc3[C@@H](C(=O)N(C)C)NC2=O)O[C@@H](CO)[C@@H](O)[C@@H]1O | 0.25 (≈ 0.132 µM) | 4 (≈ 2.11 µM) | 200000 | 0.12 (≈ 0.0634 µM) | 0.12 (≈ 0.0634 µM) | 1 (≈ 0.529 µM) | 0.12 (≈ 0.0634 µM) | 0.12 (≈ 0.0634 µM) |  |
| O=C1Cc2ccc(O)c(c2)Oc2cc(O)cc(c2)[C@@H]2NC(=O)[C@@H](Cc3ccc(c(Cl)c3)Oc3cc4cc(c3O)Oc3ccc(cc3Cl)[C@@H](O)[C@@H]3NC(=O)[C@H](NC(=O)[C@@H]4NC2=O)c2ccc(O)c(c2)-c2c(O)cc(O)cc2[C@@H](C(=O)NC2CN4CCC2CC4)NC3=O)N1 (some centres undefined) | 0.25 (≈ 0.193 µM) | 4 (≈ 3.1 µM) | 22000 | 0.12 (≈ 0.0929 µM) | 0.12 (≈ 0.0929 µM) | 0.25 (≈ 0.193 µM) | 0.12 (≈ 0.0929 µM) | 0.12 (≈ 0.0929 µM) |  |
| N[C@H]1C(=O)N[C@@H]2Cc3ccc(c(Cl)c3)Oc3cc4cc(c3O)Oc3ccc(cc3Cl)[C@@H](O)[C@@H]3NC(=O)[C@H](NC(=O)[C@@H]4NC(=O)[C@@H](NC2=O)c2cc(O)cc(c2)Oc2cc1ccc2O)c1ccc(O)c(c1)-c1c(O)cc(O)cc1[C@@H](C(=O)O)NC3=O [TEICOPLANIN AGLYCON] | 0.12 (≈ 0.1 µM) | 0.25 (≈ 0.209 µM) | 180000 | 0.12 (≈ 0.1 µM) | 0.06 (≈ 0.05 µM) | 0.12 (≈ 0.1 µM) | 0.016 (≈ 0.0133 µM) | 0.12 (≈ 0.1 µM) |  |
| CN(C)CCCNC(=O)[C@H]1NC(=O)[C@H]2NC(=O)[C@H](NC(=O)[C@@H]3NC(=O)[C@H]4NC(=O)[C@@H](Cc5ccc(c(Cl)c5)Oc5cc3cc(c5O)Oc3ccc(cc3Cl)[C@H]2O)NC(=O)[C@H](N)c2ccc(O)c(c2)Oc2cc(O)cc4c2)c2ccc(O)c(c2)-c2c(O)cc(O)cc21 | 0.12 (≈ 0.0935 µM) | 0.25 (≈ 0.195 µM) |  | 0.06 (≈ 0.0468 µM) | 0.06 (≈ 0.0468 µM) | 0.12 (≈ 0.0935 µM) | 0.016 (≈ 0.0125 µM) | 0.06 (≈ 0.0468 µM) |  |
| CC(=O)N[C@@H]1[C@H](O[C@@H]2c3ccc(c(Cl)c3)Oc3cc4cc(c3O)Oc3ccc(cc3Cl)C[C@H]3NC(=O)Cc5ccc(O)c(c5)Oc5cc(O)cc(c5)[C@H](NC3=O)C(=O)N[C@H]4C(=O)N[C@H]3C(=O)N[C@@H]2C(=O)N[C@H](C(=O)O)c2cc(O)cc(O[C@H]4O[C@H](CO)[C@@H](O)[C@@H](O)[C@@H]4O)c2-c2cc3ccc2O)O[C@@H](CO)[C@@H](O)[C@@H]1O | 4 (≈ 2.58 µM) | 16 (≈ 10.3 µM) |  | 4 (≈ 2.58 µM) | 2 (≈ 1.29 µM) | 8 (≈ 5.16 µM) | 1 (≈ 0.645 µM) | 4 (≈ 2.58 µM) |  |
| CCCCCCCCCC(=O)N[C@@H]1[C@H](Oc2c3cc4cc2Oc2ccc(cc2Cl)[C@@H](O[C@@H]2O[C@@H](CO)[C@@H](O)[C@H](O)[C@@H]2NC(C)=O)[C@@H]2NC(=O)[C@H](NC(=O)[C@@H]4NC(=O)[C@H]4NC(=O)[C@@H](Cc5ccc(c(Cl)c5)O3)NC(=O)[C@H](N)c3ccc(O)c(c3)Oc3cc(O)cc4c3)c3ccc(O)c(c3)-c3c(O[C@H]4O[C@H](CO)[C@@H](O)[C@@H](O)[C@@H]4O)cc(O)cc3[C@@H](C(=O)N(C)C)NC2=O)O[C@@H](CO)[C@@H](O)[C@@H]1O | 0.12 (≈ 0.0629 µM) | 0.5 (≈ 0.262 µM) |  | 0.06 (≈ 0.0315 µM) | 0.12 (≈ 0.0629 µM) | 0.12 (≈ 0.0629 µM) | 0.06 (≈ 0.0315 µM) | 0.06 (≈ 0.0315 µM) |  |
| CCCCCCCCCC(=O)N[C@@H]1[C@H](Oc2c3cc4cc2Oc2ccc(cc2Cl)[C@@H](O[C@@H]2O[C@@H](CO)[C@@H](O)[C@H](O)[C@@H]2NC(C)=O)[C@@H]2NC(=O)[C@H](NC(=O)[C@@H]4NC(=O)[C@H]4NC(=O)[C@@H](Cc5ccc(c(Cl)c5)O3)NC(=O)Cc3ccc(O)c(c3)Oc3cc(O)cc4c3)c3ccc(O)c(c3)-c3c(O[C@H]4O[C@H](CO)[C@@H](O)[C@@H](O)[C@@H]4O)cc(O)cc3[C@@H](C(=O)O)NC2=O)O[C@@H](CO)[C@@H](O)[C@@H]1O | 0.5 (≈ 0.268 µM) | 8 (≈ 4.29 µM) | 130000 | 0.12 (≈ 0.0644 µM) |  | 2 (≈ 1.07 µM) | 0.12 (≈ 0.0644 µM) | 0.25 (≈ 0.134 µM) | 0.5 (≈ 0.268 µM) |
| O=C1Cc2ccc(O)c(c2)Oc2cc(O)cc(c2)[C@@H]2NC(=O)[C@@H](Cc3ccc(c(Cl)c3)Oc3cc4cc(c3O)Oc3ccc(cc3Cl)[C@@H](O)[C@@H]3NC(=O)[C@H](NC(=O)[C@@H]4NC2=O)c2ccc(O)c(c2)-c2c(O)cc(O)cc2[C@@H](C(=O)O)NC3=O)N1 | 0.12 (≈ 0.101 µM) | 1 (≈ 0.845 µM) | 11000 | 0.06 (≈ 0.0507 µM) | 0.12 (≈ 0.101 µM) | 0.25 (≈ 0.211 µM) | 0.25 (≈ 0.211 µM) | 0.06 (≈ 0.0507 µM) |  |
| CN(C)CCCNC(=O)[C@H]1NC(=O)[C@H]2NC(=O)[C@H](NC(=O)[C@@H]3NC(=O)[C@H]4NC(=O)[C@@H](Cc5ccc(c(Cl)c5)Oc5cc3cc(c5O)Oc3ccc(cc3Cl)[C@H]2O)NC(=O)Cc2ccc(O)c(c2)Oc2cc(O)cc4c2)c2ccc(O)c(c2)-c2c(O)cc(O)cc21 | 0.12 (≈ 0.0946 µM) | 4 (≈ 3.15 µM) |  | 0.12 (≈ 0.0946 µM) | 0.12 (≈ 0.0946 µM) | 0.12 (≈ 0.0946 µM) | 0.12 (≈ 0.0946 µM) | 0.2 (≈ 0.158 µM) |  |
| CC(=O)N[C@@H]1[C@H](O[C@@H]2c3ccc(c(Cl)c3)Oc3cc4cc(c3O)Oc3ccc(cc3Cl)C[C@H]3NC(=O)Cc5ccc(O)c(c5)Oc5cc(O)cc(c5)[C@H](NC3=O)C(=O)N[C@H]4C(=O)N[C@H]3C(=O)N[C@@H]2C(=O)N[C@H](C(=O)O)c2cc(O)cc(O)c2-c2cc3ccc2O)O[C@@H](CO)[C@@H](O)[C@@H]1O | 8 (≈ 5.77 µM) | 16 (≈ 11.5 µM) |  | 8 (≈ 5.77 µM) | 2 (≈ 1.44 µM) | 2 (≈ 1.44 µM) | 1 (≈ 0.721 µM) | 2 (≈ 1.44 µM) |  |
